From article PMC8992017 (Journal of medicinal chemistry, 2019)
Entries after “also recorded” stand apart in the source; their conditions may differ.

How the values were obtained:
ISRE = ISRE activity in ISRE-bla THP-1 reporter cells; type: cell-based; conditions: compound 5 μM + IFN-α, compared with compound 1
How it was run: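 ISRE-bla THP-1 cells at 5×10^4/well in RPMI with 10% dialyzed FBS, 0.1 mM non-essential amino acids, 1 mM pyruvate and pen/strep. Test compound (1 mM DMSO stock) was diluted in IFN-α medium, giving final 5 μM compound ([…]) and final 100 U/mL IFN-α. Incubation 16 h, then CCF4-AM FRET substrate 3 h at RT in the dark. Excitation 405 nm; background-subtracted 465/535 nm emission ratio. Two-point normalized: reference sulfonamide + IFN-α = 200%, IFN-α alone = 100%; mean ± SEM.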

NF-κB = NF-κB activation in THP1-Blue NF-κB reporter cells; type: cell-based; conditions: compound 5 μM + LPS, compared with compound 1
How it was run: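 THP1-Blue NF-κB cells at 10^5/well in RPMI with 10% FBS, pen/strep and Normocin. Test compound (1 mM DMSO stock) was diluted into LPS medium, giving final 5 μM compound ([…]), with LPS co-added. After 20 h, supernatant SEAP was measured colorimetrically with QuantiBlue at 630 nm. Two-point normalized: reference sulfonamide + LPS = 200%, LPS alone = 100%; mean ± SEM.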

## CCOc1ccc(S(=O)(=O)Nc2cc(OC)c(N)cc2OC)cc1 [Compound 10, N-(4-amino-2,5-dimethoxyphenyl)-4-ethoxybenzenesulfonamide]
ISRE
  ISRE activity (in words): inactive

## CNC(=O)c1ccc(S(=O)(=O)Nc2cc(OC)c(Cl)cc2OC)cc1 [Compound 30, 4-(N-(4-chloro-2,5-dimethoxyphenyl)sulfamoyl)-N-methylbenzamide]
NF-κB
  NF-κB activity (in words): completely inactive
ISRE
  ISRE activity (in words): completely inactive

## CCOc1ccc(S(=O)(=O)N(CCCN)c2cc(OC)c(Cl)cc2OC)cc1.Cl [Compound 55, N-(3-aminopropyl)-N-(4-chloro-2,5-dimethoxyphenyl)-4-ethoxybenzenesulfonamide hydrochloride]
NF-κB
  NF-κB activity (in words): recovered
ISRE
  ISRE activity (in words): recovered

## CCCc1ccc(S(=O)(=O)Nc2cc(OC)c(Cl)cc2OC)cc1 [Compound 16, N-(4-chloro-2,5-dimethoxyphenyl)-4-propylbenzenesulfonamide]
NF-κB
  NF-κB activity (in words): loss of activity
ISRE
  ISRE activity (in words): loss of activity

## CCOc1ccc(S(=O)(=O)Nc2ccc(Cl)c(OC)c2)cc1 [Compound 4, N-(4-chloro-3-methoxyphenyl)-4-ethoxybenzenesulfonamide]
NF-κB
  NF-κB activity (in words): complete loss of activity
ISRE
  ISRE activity (in words): complete loss of activity

## C#CCOCCOCCOCCN(c1cc(OC)c(Cl)cc1OC)S(=O)(=O)c1ccc(OCC)cc1 [Compound 45, N-(4-chloro-2,5-dimethoxyphenyl)-4-ethoxy-N-(2-(2-(2-(prop-2-yn-1yloxy)ethoxy)ethoxy)ethyl)benzenesulfonamide]
NF-κB
  NF-κB activity (in words): too long to retain activity
ISRE
  ISRE activity (in words): too long to retain activity

## COC(=O)c1ccc(S(=O)(=O)Nc2cc(OC)c(Cl)cc2OC)cc1 [Compound 26, Methyl 4-(N-(4-chloro-2,5-dimethoxyphenyl)sulfamoyl)benzoate]
ISRE
  ISRE activity (in words): active

## COc1cc(NS(=O)(=O)c2ccc(OC)c(N=[N+]=[N-])c2)c(OC)cc1Cl [Compound 61, 3-Azido-N-(4-chloro-2,5-dimethoxyphenyl)-4-methoxybenzenesulfonamide]
ISRE
  ISRE activity (in words): inactive

## CCOc1ccc(S(=O)(=O)N(CCCC(=O)O)c2cc(OC)c(Cl)cc2OC)cc1 [Compound 53, 4-((N-(4-chloro-2,5-dimethoxyphenyl)-4-ethoxyphenyl)sulfonamido)butanoic acid]
NF-κB
  NF-κB activity (in words): retaining the NF-κB activity
ISRE
  ISRE activity (in words): reduction in ISRE activity

## CCNC(=O)CCCN(c1cc(OC)c(Cl)cc1OC)S(=O)(=O)c1ccc(OCC)cc1 [Compound 54, 4-((N-(4-chloro-2,5-dimethoxyphenyl)-4-ethoxyphenyl)sulfonamido)-N-ethylbutanamide]
NF-κB
  NF-κB activity (in words): retaining the NF-κB activity
ISRE
  ISRE activity (in words): reduction in ISRE activity

## COc1cc(NS(=O)(=O)c2ccc(CN)cc2)c(OC)cc1Cl [Compound 21, 4-(aminomethyl)-N-(4-chloro-2,5-dimethoxyphenyl)benzenesulfonamide]
NF-κB
  NF-κB activity (in words): either weakly active or completely inactive
ISRE
  ISRE activity (in words): either weakly active or completely inactive

## C#CCN(c1cc(OC)c(Cl)cc1OC)S(=O)(=O)c1ccc(OCC)cc1 [Compound 42, N-(4-chloro-2,5-dimethoxyphenyl)-4-ethoxy-N-(prop-2-yn-1-yl)benzenesulfonamide]
NF-κB
  NF-κB activity (in words): retained activity almost equivalent to that of compound 1
ISRE
  ISRE activity (in words): retained activity almost equivalent to that of compound 1

## COc1cc(NS(=O)(=O)c2ccc(N)cc2)c(OC)cc1Cl [Compound 18, 4-Amino-N-(4-chloro-2,5-dimethoxyphenyl)benzenesulfonamide]
NF-κB
  NF-κB activity (in words): either weakly active or completely inactive
ISRE
  ISRE activity (in words): either weakly active or completely inactive

## COc1ccc(S(=O)(=O)Nc2cc(OC)c(Cl)cc2OC)cc1N [Compound 60, 3-Amino-N-(4-chloro-2,5-dimethoxyphenyl)-4-methoxybenzenesulfonamide]
NF-κB
  NF-κB activity (in words): resurgence of activity
ISRE
  ISRE activity (in words): resurgence of activity

## COc1cc(NS(=O)(=O)c2ccc(CNC(=O)OC(C)(C)C)cc2)c(OC)cc1Cl [Compound 20, tert-butyl (4-(N-(4-chloro-2,5-dimethoxyphenyl)sulfamoyl)benzyl)carbamate]
NF-κB
  NF-κB activity (in words): either weakly active or completely inactive
ISRE
  ISRE activity (in words): either weakly active or completely inactive

## COc1cccc(S(=O)(=O)Nc2cc(OC)c(Cl)cc2OC)c1 [Compound 23, N-(4-chloro-2,5-dimethoxyphenyl)-3-methoxybenzenesulfonamide]
NF-κB
  NF-κB activity (in words): none of these molecules was active
ISRE
  ISRE activity (in words): none of these molecules was active

## CCOc1ccc(S(=O)(=O)N(CCc2ccccc2)c2cc(OC)c(Cl)cc2OC)cc1 [Compound 47, N-(4-chloro-2,5-dimethoxyphenyl)-4-ethoxy-N-phenethylbenzenesulfonamide]
NF-κB
  NF-κB activity (in words): potent analogs
ISRE
  ISRE activity (in words): potent analogs

## CCOc1ccc(S(=O)(=O)N(c2cc(OC)c(Cl)cc2OC)C(C)C)cc1 [Compound 40, N-(4-chloro-2,5-dimethoxyphenyl)-4-ethoxy-N-isopropylbenzenesulfonamide]
NF-κB
  NF-κB activity (in words): eliminated the NF-κB activity
ISRE
  ISRE activity (in words): retaining ISRE activity

## C#CCOc1ccc(S(=O)(=O)Nc2cc(OC)c(Cl)cc2OC)cc1 [Compound 15, N-(4-chloro-2,5-dimethoxyphenyl)-4-(prop-2-yn-1-yloxy)benzenesulfonamide]
NF-κB
  NF-κB activity (in words): inactive
ISRE
  ISRE activity (in words): inactive

## CCOc1ccc(S(=O)(=O)N(CCCNC(=O)CCCC[C@H]2SC[C@H]3NC(=O)N[C@H]32)c2cc(OC)c(N=[N+]=[N-])cc2OC)cc1 [Compound 64, N-(3-((N-(4-azido-2,5-dimethoxyphenyl)-4-ethoxyphenyl)sulfonamido)propyl)-5((3aR,4R,6aS)-2-oxohexahydro-1H-thieno[3,4-d]imidazol-4-yl)pentanamide]
NF-κB
  NF-κB activity (in words): relatively weak activity
ISRE
  ISRE activity (in words): relatively weak activity

## CCOc1ccc(S(=O)(=O)Nc2cc(OC)c(Br)cc2OC)cc1 [Compound 7, N-(4-bromo-2,5-dimethoxyphenyl)-4-ethoxybenzenesulfonamide]
NF-κB
  NF-κB activity (in words): retained activity
ISRE
  ISRE activity (in words): retained activity; also recorded: slightly skewed ISRE activity

## COc1ccc(S(=O)(=O)Nc2cc(OC)c(Cl)cc2OC)cc1 [Compound 12, N-(4-chloro-2,5-dimethoxyphenyl)-4-methoxybenzenesulfonamide]
NF-κB
  NF-κB activity (in words): tolerated
ISRE
  ISRE activity (in words): tolerated

## COc1cc(NS(=O)(=O)c2ccc(Oc3ccccc3)cc2)c(OC)cc1Cl [Compound 22, N-(4-chloro-2,5-dimethoxyphenyl)-4-phenoxybenzenesulfonamide]
ISRE
  ISRE activity (in words): inactive

## CCOc1ccc(S(=O)(=O)Nc2cc(OC)c([N+](=O)[O-])cc2OC)cc1 [Compound 9, N-(2,5-dimethoxy-4-nitrophenyl)-4-ethoxybenzenesulfonamide]
ISRE
  ISRE activity (in words): inactive
